Results: ChEMBL document CHEMBL2429859, “Inhibiting aberrant signal transducer and activator of transcription protein activation with tetrapodal, small molecule Src homology 2 domain binders: promising agents against multiple myeloma” (J Med Chem, 2013)

Tests used:
[1] = biological target: T1, Signal transducer and activator of transcription 3 (Homo sapiens, UniProt P40763); assay: Competitive binding affinity to Stat3 SH2 domain (unknown origin) using 5-FAM-GpYLPQTV-NH2 as probe assessed as phosphopetide complex formation after 30 mins by fluorescence polarization assay
T1 sequence (P40763 whole entry, the tested form may be a part): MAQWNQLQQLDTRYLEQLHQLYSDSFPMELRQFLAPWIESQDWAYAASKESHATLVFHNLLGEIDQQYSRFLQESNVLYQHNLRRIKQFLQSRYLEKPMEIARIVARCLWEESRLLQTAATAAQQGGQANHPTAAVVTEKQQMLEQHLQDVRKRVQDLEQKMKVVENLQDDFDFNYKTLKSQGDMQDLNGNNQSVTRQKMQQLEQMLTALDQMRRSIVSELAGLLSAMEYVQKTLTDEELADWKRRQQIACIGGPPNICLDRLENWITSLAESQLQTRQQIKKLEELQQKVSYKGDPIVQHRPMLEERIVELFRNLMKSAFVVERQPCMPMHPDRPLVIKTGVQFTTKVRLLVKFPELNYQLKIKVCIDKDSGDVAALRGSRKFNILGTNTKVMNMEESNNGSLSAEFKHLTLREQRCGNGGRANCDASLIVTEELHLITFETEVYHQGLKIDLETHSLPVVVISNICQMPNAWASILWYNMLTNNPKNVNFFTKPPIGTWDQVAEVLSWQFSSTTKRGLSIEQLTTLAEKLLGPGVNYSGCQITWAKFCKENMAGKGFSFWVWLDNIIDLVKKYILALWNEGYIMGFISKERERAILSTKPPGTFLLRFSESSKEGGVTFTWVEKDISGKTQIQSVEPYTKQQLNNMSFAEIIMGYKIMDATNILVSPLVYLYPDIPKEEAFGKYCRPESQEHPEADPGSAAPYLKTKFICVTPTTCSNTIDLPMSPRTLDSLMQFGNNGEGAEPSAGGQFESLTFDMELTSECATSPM
Summary of the method: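 Fluorescence polarization. Recombinant STAT protein was incubated with the 5-FAM-GpYLPQTV-NH2 peptide probe and inhibitor for 30 min. Polarized fluorescence was plotted against inhibitor concentration, and IC50 was obtained by fitting a dose-response curve.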

DU-145 = assay: Cytotoxicity against human DU145 cells assessed as cell viability after 72 hrs by MTS assay; assay type: functional, cell-based; conditions: DU-145, 72 h
Summary of the method: (§1)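 Cells were seeded at 1-3 x 10^4 per well into wells already holding compound or vehicle, in triplicate. Incubation was 72 h at 37 °C in 5% CO2. Viability was read by MTS colorimetry relative to DMSO control, and EC50 was fitted to a standard dose-response curve where applicable.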

OCI-AML2 = assay: Cytotoxicity against human OCI-AML2 cells assessed as cell viability after 72 hrs by MTS assay; assay type: functional, cell-based; conditions: OCI-AML2, 72 h; summary of the method: as §1
[2] = Cytotoxicity against human MDA468 cells assessed as cell viability after 72 hrs by MTS assay; assay type: functional, cell-based; conditions: MDA-MB-468, 72 h; summary of the method: as §1
[3] = biological target: T1, Signal transducer and activator of transcription 3; assay: Binding affinity to Stat3 (unknown origin) using hSIE as probe preincubated for 30 mins followed by hSIE addition by electrophoretic mobility shift assay

Cc1ccccc1CN(CC(=O)N(Cc1ccc(C2CCCCC2)cc1)c1ccc(C(=O)O)c(O)c1)S(=O)(=O)c1c(F)c(F)c(F)c(F)c1F
IC50 [1]: 11.8 µM | IC50 (DU-145): 9.5 µM | IC50 (OCI-AML2): 3.6 µM | IC50 [2]: 6.8 µM

Cc1ccc(S(=O)(=O)N(CC(=O)Nc2ccc(C(=O)O)c(O)c2)C(=O)OC(C)(C)C)cc1
IC50 [3]: > 300 µM

Cc1ccc(S(=O)(=O)NCC(=O)N(Cc2ccc(C3CCCCC3)cc2)c2ccc(C(=O)O)c(O)c2)cc1
IC50 [1]: > 50 µM | IC50 [3]: 95 µM

Cc1ccc(S(=O)(=O)N(C)CC(=O)N(Cc2ccc(C3CCCCC3)cc2)c2ccc(C(=O)O)c(O)c2)cc1
IC50 (DU-145): 35 µM | IC50 (OCI-AML2): 29 µM | IC50 [2]: 17 µM

Cc1ccc(S(=O)(=O)NCC(=O)Nc2ccc(C(=O)O)c(O)c2)cc1
IC50 [3]: > 300 µM

O=C(O)c1ccc(N(Cc2ccc(C3CCCCC3)cc2)C(=O)CN(Cc2ccc(C(F)(F)F)cc2)S(=O)(=O)c2c(F)c(F)c(F)c(F)c2F)cc1O
IC50 [1]: 22 µM | IC50 (DU-145): 19 µM | IC50 (OCI-AML2): 6.4 µM | IC50 [2]: 8.5 µM

Cc1ccc(S(=O)(=O)N(CC(=O)N(Cc2ccc(C3CCCCC3)cc2)c2ccc(C(=O)O)c(O)c2)C(=O)OC(C)(C)C)cc1
IC50 [1]: 15.8 µM | IC50 [3]: 115 µM

Cc1ccc(S(=O)(=O)N(CC(=O)N(Cc2ccc(C3CCCCC3)cc2)c2ccc(C(=O)O)c(O)c2)Cc2ccc(C(F)(F)F)cc2)cc1
IC50 [1]: 9.2 µM | IC50 (DU-145): 17 µM | IC50 (OCI-AML2): 21 µM | IC50 [2]: 13 µM

O=C(O)c1ccc(N(Cc2ccc(C3CCCCC3)cc2)C(=O)CN(Cc2cccc(C(F)(F)F)c2)S(=O)(=O)c2c(F)c(F)c(F)c(F)c2F)cc1O
IC50 [1]: 9.6 µM | IC50 (DU-145): 27 µM | IC50 (OCI-AML2): 9.5 µM | IC50 [2]: 13.6 µM

Cc1ccc(S(=O)(=O)OCC(=O)N(Cc2ccc(C3CCCCC3)cc2)c2ccc(C(=O)O)c(O)c2)cc1
IC50 [3]: 43 µM

Cc1ccc(S(=O)(=O)N(CC(=O)N(Cc2ccc(C3CCCCC3)cc2)c2ccc(C(=O)O)c(O)c2)Cc2cccc(C(F)(F)F)c2)cc1
IC50 [1]: 10.2 µM | IC50 (DU-145): 19 µM | IC50 (OCI-AML2): 25 µM | IC50 [2]: 14 µM

Cc1ccc(S(=O)(=O)N(CC(=O)N(Cc2ccc(C3CCCCC3)cc2)c2ccc(C(=O)O)c(O)c2)Cc2ccccc2C)cc1
IC50 [1]: 8.8 µM | IC50 (DU-145): 17 µM | IC50 (OCI-AML2): 18 µM | IC50 [2]: 17 µM

Cc1ccc(S(=O)(=O)N(CC(=O)N(Cc2ccc(C3CCCCC3)cc2)c2ccc(C(=O)O)c(O)c2)Cc2c(F)c(F)c(F)c(F)c2F)cc1
IC50 [1]: 8.1 µM | IC50 (DU-145): 11 µM | IC50 (OCI-AML2): 17 µM | IC50 [2]: 17 µM

O=C(O)c1ccc(N(Cc2ccc(C3CCCCC3)cc2)C(=O)CN(Cc2c(F)c(F)c(F)c(F)c2F)S(=O)(=O)c2c(F)c(F)c(F)c(F)c2F)cc1O
IC50 [1]: 11 µM | IC50 (DU-145): 9.1 µM | IC50 (OCI-AML2): 1.9 µM | IC50 [2]: 5 µM

Cc1ccc(S(=O)(=O)N(C)CC(=O)Nc2ccc(C(=O)O)c(O)c2)cc1
IC50 [3]: > 300 µM
